The results in this text go back to ChEMBL document CHEMBL1629704, “Inhibition of dengue virus by an ester prodrug of an adenosine analog” (Antimicrob Agents Chemother, 2010).

The source made the active and inactive calls. The calls are words filed in the database; no cut-off is given here.

The subject of series [1] is Rattus norvegicus. Kind of series: Cmax in Wistar rat assessed as NITD449 level at 84.1 mg/kg, po by LC-MS-MS analysis. The format is ADME, organism-based. Also on record: dose 84.1 mg/kg, route oral. Particulars: in vivo. Put shortly:
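Fasted female Wistar rats were dosed orally with the prodrug in 20% solutol HS15, 30% PEG 300, 50% 100 mM citrate pH 3. Groups of three were serially bled 0.17–48 h. Plasma parent levels came from LC-MS-MS (MRM, LLOQ 9.2 ng/ml) and noncompartmental modeling. F used dose-corrected AUC versus parent i.v. at 5.9 mg/kg.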

Series [2] deals with dengue virus type 2. Kind of series: Antiviral activity against Dengue virus 2 TSV01 infected in AG129 mouse assessed as reduced viremia by 3 mg/kg, po BID for 3 days measured on day 4 by plaque assay. The format is functional. In a few lines: (§1)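 AG129 mice (lacking IFN-α/β and IFN-γ receptors) were inoculated i.p. with 2 × 10^6 PFU DENV-2 in 0.4 ml. Immediately afterwards, 0.2 ml compound in ethanol-PEG-D5W (10:30:60) was given by oral gavage twice daily for 3 days. Day-4 blood viremia was measured by plaque assay; 6 or 8 mice per group.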

Series [3] concerns Yellow fever virus. Kind of series: Antiviral activity against Yellow fever virus 17D infected in african green monkey Vero cells at 12.5 uM after 48 hrs by plaque assay. Format: functional.
The test system of series [4] is dengue virus type 2. Kind of series: Antiviral activity against Dengue virus 2 TSV01 infected in AG129 mouse assessed as reduced viremia by 10 mg/kg, po BID for 3 days measured on day 4 by plaque assay. The format is functional. In a few lines: as §1
Series [5] relates to Hepatitis C virus. Kind of series: Antiviral activity against HCV subtype 1b infected in human Huh-7 cells after 48 hrs by luciferase assay. Format: functional, organism-based. The following applies: Hepacivirus hominis, genotype 1b. Put shortly:
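Huh-7 cells bearing a luciferase-reporting HCV genotype 1b replicon were incubated with compound. Luciferase was read at 48 h posttreatment and efficacy estimated from signal reduction; n = 3.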

Series [6] deals with dengue virus type 2. In words: Antiviral activity against Dengue virus 2 NGC infected in african green monkey Vero cells at 12.5 uM after 48 hrs by plaque assay. The format is functional. Put shortly:
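Titer reduction: Vero cells (4 × 10^5/well) infected 24 h after seeding at MOI 0.1 and treated immediately with compound. Culture medium was collected 48 h postinfection and titered by plaque assay; n = 3, mean ± SD.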

In series [7] the test system is Rattus norvegicus. Kind of series: Toxicity in Wistar rat at 75 mg/kg/day, po for 2 weeks. The format is organism-based. Also on record: route oral. Particulars: in vivo, 336 h. Put shortly:
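Male Wistar rats, 10 weeks old, dosed orally daily for 2 weeks; five per dose group. Clinical signs, body weight and mortality were monitored.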

Series [8] has as its system dengue virus type 2. In words: Antiviral activity against Dengue virus-2 NGC infected in hamsters BHK21 cells assessed as inhibition of viral RNA synthesis at 1 uM after 2 to 4 hrs of infection by luciferase assay. The format is functional, organism-based. The following applies: BHK-21.
Series [9] concerns dengue virus type 2. Kind of series: Antiviral activity against Dengue virus 2 TSV01 infected in AG129 mouse assessed as reduced viremia by 25 mg/kg, po BID for 3 days measured on day 4 by plaque assay. Format: functional. In a few lines:
as §1

In series [10] the test system is dengue virus type 1. In words: Antiviral activity against Dengue virus 1 MY10245 infected in human A549 cells by CFI assay. Format: functional, organism-based. In a few lines: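 CFI assay: A549 cells seeded 2 × 10^4/well, infected next day (MOI 0.3 for DENV-2) with compound-virus mixture for 1 h, then refed with compound-containing medium. On day 2 cells were methanol-fixed at 4°C and intracellular E protein detected by ELISA (4G2 primary, HRP anti-mouse secondary). EC50 is the average of two independent experiments.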

Turning to `C#C[C@@]1(O)[C@H](OC(=O)C(C)C)[C@@H](COC(=O)C(C)C)O[C@H]1n1cc(C(N)=O)c2c(N)ncnc21`, in series [1], the Cmax (usually the peak of the concentration-time curve) is 14.2 µM. Besides, the “fold change (FC)” value stood at 2.7 in series [2]; 100 in series [3]; 4.4 in series [4]; 1000 in [6]; 30 in [9]. The outcome in series [5] and in series [8] was Active. Also, the Activity result in [7] is “Toxic”. The EC50 (in general, the midpoint of the concentration-response curve) in series [10] was determined as 540 nM.
